Measurements: ChEMBL document CHEMBL1124215, “Improved delivery through biological membranes. 26. Design, synthesis, and pharmacological activity of a novel chemical delivery system for beta-adrenergic blocking agents” (1988)

Legend:
Assay type in all cases: functional
[1] = test system: Oryctolagus cuniculus; test: Effect on IOP of rabbits 2 hr after administration (1%)
Method in brief: (§1)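 IOP was read by pneumatonometer in unrestrained, unanesthetized rabbits after local propacaine drops. Drug was given as a 1% or 2.5% solution in pH 7.4 buffer or saline to both eyes, at least four rabbits per group; controls (at least three) received carrier only. Readings were taken at 30 and 60 min and at 2, 3, 4, 6 and 8 h. Values are mean ± SE; Student's t test.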

[2] = test system: Oryctolagus cuniculus; test: Effect on IOP of rabbits 4 hr after administration (1%); method in brief: as §1
[3] = test system: Oryctolagus cuniculus; test: Percentage change of IOP in rabbits after 2 hr administration (1%) of compound; method in brief: as §1
[4] = test system: Oryctolagus cuniculus; test: Percentage change of IOP in rabbits after 1 hr administration (1%) of compound; method in brief: as §1
[5] = test system: Oryctolagus cuniculus; test: Percentage change of IOP in rabbits after 30 min administration (1%) of compound
Method in brief: (§2)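 Rabbits received 1% or 2.5% drug solution in pH 7.4 buffer or saline in both eyes, at least four per group. A control group of at least three rabbits received carrier only. IOP was read by pneumatonometer in unrestrained, unanesthetized animals after one drop of 0.5% propacaine diluted 1:2 with saline. Readings were taken at 30 and 60 min and at 2–8 h. Values are mean ± SE, with significance by Student's t test.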

[6] = test system: Oryctolagus cuniculus; test: Effect on IOP of rabbits 5 hr after administration (1%)
[7] = test system: Oryctolagus cuniculus; test: Effect on IOP of rabbits 1 hr after administration (1%); method in brief: as §1
[8] = test system: Oryctolagus cuniculus; test: Percentage change of IOP in rabbits after 4 hr administration (1%) of compound; method in brief: as §2
[9] = test system: Oryctolagus cuniculus; test: Percentage change of IOP in rabbits after 3h administration (1%) of compound; method in brief: as §2
[10] = test system: Oryctolagus cuniculus; test: Percentage change of IOP in rabbits after 8 hr administration (1%) of compound; method in brief: as §2
[11] = test system: Oryctolagus cuniculus; test: Percentage change of IOP in rabbits after 6 hr administration (1%) of compound; method in brief: as §2
[12] = test system: Oryctolagus cuniculus; test: Percentage change of IOP in rabbits after 0 min administration (1%) of compound; method in brief: as §1
[13] = test system: Oryctolagus cuniculus; test: Percentage change of IOP in rabbits after 5 hr administration (1%) of compound; method in brief: as §2
[14] = test system: Oryctolagus cuniculus; test: Effect on IOP of rabbits 0 min after administration (1%); method in brief: as §1
[15] = test system: Oryctolagus cuniculus; test: Effect on IOP of rabbits 30 mins after administration (1%); method in brief: as §1
[16] = test system: Oryctolagus cuniculus; test: Effect on IOP of rabbits 3h after administration (1%); method in brief: as §1
[17] = test system: Oryctolagus cuniculus; test: Effect on IOP of rabbits 6 hr after administration (1%); method in brief: as §1
[18] = test system: Oryctolagus cuniculus; test: Effect on IOP of rabbits 8 hr after administration (1%); method in brief: as §1

Structure (SMILES)	IOP [1]	IOP [2]	Change [3]	Change [4]	Change [5]	IOP [6]	IOP [7]	Change [8]	Change [9]	Change [10]	Change [11]	Change [12]	Change [13]	IOP [14]	IOP [15]	IOP [16]	IOP [17]	IOP [18]
CC(C)(C)NC[C@H](O)COc1nsnc1N1CCOCC1 (stereo in doubt; 1b) [TIMOLOL]	27.21 mmHg	24.88 mmHg	6.78%	6.65%	>-10.93%	24.25 mmHg	27.25 mmHg	14.8%	14.3%	>9.8%	12.4%	0%	16.9%	29.19 mmHg	26 mmHg	25 mmHg	25.58 mmHg	–
CC(C)(C)NC[C@H](O)COc1nsnc1N1CCOCC1 (stereo in doubt) [TIMOLOL]	24 mmHg	26.93 mmHg	-15.6%	-14.6%	-2.43%	26.88 mmHg	24.3 mmHg	-5.31%	-11.6%	–	1.2%	0%	-5.49%	28.44 mmHg	27.75 mmHg	25.13 mmHg	28.78 mmHg	26.33 mmHg
